Data published in paper PMC11550832 (Nature Communications, 2024).

Key:
Particle size by DLS = assay type: physicochemical; settings: aqueous solution, 200 μM
Zeta potential by DLS = assay type: physicochemical; settings: 200 μM, mean n = 3
[1] = Critical aggregation concentration; assay type: physicochemical; settings: pyrene probe, I1 (373 nm)/I3 (384 nm), 0.01-50 μM, 37 °C for 2 h, fluorescence
Method in brief: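 Pyrene fluorescence was excited at 335 nm and emission recorded. The I1 (373 nm)/I3 (384 nm) intensity ratio was used to derive the critical aggregation concentration.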

[2] = TEM morphology of nanoparticles; assay type: physicochemical; settings: 50 μM, uranyl acetate stain
Method in brief: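 A 50 μM nanoparticle solution was dried on holey-carbon copper grids and stained with 2% uranyl acetate for 3 min. Grids were imaged by TEM at 120 kV.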

[3] = molecular target: T1, human PD-L1 recombinant protein (Homo sapiens, UniProt Q9NZQ7); assay: PD-L1-induced fibrillar transformation in aqueous solution; assay type: biochemical; settings: 24 h incubation
T1 sequence (Q9NZQ7 19-239 limits assumed): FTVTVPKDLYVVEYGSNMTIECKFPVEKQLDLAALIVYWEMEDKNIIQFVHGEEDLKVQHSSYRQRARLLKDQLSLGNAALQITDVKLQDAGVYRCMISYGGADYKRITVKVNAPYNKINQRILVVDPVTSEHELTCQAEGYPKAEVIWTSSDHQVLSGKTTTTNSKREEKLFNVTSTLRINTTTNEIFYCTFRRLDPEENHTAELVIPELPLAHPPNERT
Method in brief: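 Recombinant human PD-L1 was added to 50 μM nanoparticle solution at molar ratios of 1:100, 1:500, 1:1000, 1:2000 and 1:5000. Mixtures were incubated 0.5 h, 4 h and 24 h, then prepared for TEM to view morphology change.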

[4] = molecular target: T1, human PD-L1 recombinant protein; assay: CD and FTIR spectroscopy of β-sheet formation; assay type: biochemical; settings: human PD-L1, 24 h, 50 μM, ratio 1000:1
Method in brief: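 Nanoparticles were incubated with or without recombinant human PD-L1. β-sheet formation was then detected by CD spectroscopy, with FTIR alongside.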

SKBR-3 cells [5] = assay: Cellular distribution of peptide nanoparticles; assay type: cell-based, human; settings: SKBR-3, 50 μM, 4 h
4T1 cells [6] = assay: Cellular distribution of peptide nanoparticles; assay type: cell-based, mouse; settings: 4T1, 50 μM, 4 h
4T1 cells [7] = assay: Intracellular distribution of internalized TPM2 and TPM3; assay type: cell-based, mouse; settings: 50 μM, 4, 24 and 48 h, LysoTracker, CLSM
PD-L1 on SKBR-3 cells = PD-L1 on SKBR-3 cells (Homo sapiens, UniProt Q9NZQ7); assay: Surface PD-L1 level after treatment; assay type: cell-based; settings: SKBR-3, nanoparticles 50 μM or antibody 68 nM, 4 h, flow cytometry
Sequence of PD-L1 on SKBR-3 cells (Q9NZQ7 19-290): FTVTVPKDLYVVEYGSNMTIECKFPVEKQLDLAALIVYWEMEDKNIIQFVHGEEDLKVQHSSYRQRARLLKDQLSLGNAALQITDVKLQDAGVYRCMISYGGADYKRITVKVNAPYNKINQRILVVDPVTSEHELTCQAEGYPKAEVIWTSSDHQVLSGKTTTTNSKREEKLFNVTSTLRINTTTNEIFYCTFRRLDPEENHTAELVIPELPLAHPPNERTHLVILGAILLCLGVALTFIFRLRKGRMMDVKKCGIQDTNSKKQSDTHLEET
Method in brief: (§1)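 Cells were washed and moved to medium without FBS or penicillin/streptomycin. They were treated 4 h at 37 °C, 5% CO₂ with nanoparticles (50 μM) or anti-PD-L1 antibody (68 nM). Surface PD-L1 was stained 15 min at 4 °C with BV421 antibody (1:200), anti-human for SKBR-3 and anti-mouse for 4T1. Cells were PBS-washed three times and analysed by flow cytometry.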

PD-L1 on 4T1 cells = PD-L1 on 4T1 cells (Mus musculus, UniProt Q9EP73); assay: Surface PD-L1 level after treatment; assay type: cell-based; settings: 4T1, nanoparticles 50 μM or antibody 68 nM, 4 h, flow cytometry
Sequence of PD-L1 on 4T1 cells (Q9EP73 19-290): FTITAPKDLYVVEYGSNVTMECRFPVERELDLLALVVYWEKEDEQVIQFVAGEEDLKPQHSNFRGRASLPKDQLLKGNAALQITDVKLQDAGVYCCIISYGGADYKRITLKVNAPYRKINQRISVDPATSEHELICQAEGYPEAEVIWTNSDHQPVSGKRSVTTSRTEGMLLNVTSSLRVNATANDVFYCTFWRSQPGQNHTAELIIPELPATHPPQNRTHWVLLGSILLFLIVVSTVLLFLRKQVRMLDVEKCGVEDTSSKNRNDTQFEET
Method in brief: as §1

[8] = molecular target: PD-L1 on the membrane of SKBR-3 cells (Homo sapiens, UniProt Q9NZQ7); assay: Co-location of nanoparticles and PD-L1 on cell membrane; assay type: cell-based; settings: SKBR-3, 4 h, FITC immunofluorescence
Sequence of PD-L1 on the membrane of SKBR-3 cells (Q9NZQ7 19-290): as the sequence (Q9NZQ7 19-290) above
Method in brief: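 PD-L1 on cells was immunostained with a FITC-labelled goat anti-mouse secondary (1:1000, 1 h, room temperature) after PBS washes. Nuclei were stained with DAPI and cells imaged by confocal microscopy. Co-localization with the nanoparticle signal was quantified computationally.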

HFF cells = assay: Cytotoxicity, CCK-8; assay type: cell-based, human; settings: CCK-8, 24 h, 1, 10, 50, 100 and 200 μM, n = 5
Method in brief: (§2)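 Cells at 8 × 10³ per well were exposed to 1, 10, 50, 100 and 200 μM nanoparticles in DMEM, RPMI-1640 or McCoy's 5A complete medium for 24 h. CCK-8 was added for a further 2 h and OD450 read. Viability (%) = [(treated − blank)/(control − blank)] × 100.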

SKBR-3 cells [9] = assay: Cytotoxicity, CCK-8; assay type: cell-based, human; settings: SKBR-3, CCK-8, 24 h, 1-200 μM; TPM1 finding at 100 μM or 200 μM
Method in brief: as §2

4T1 cells [10] = assay: Cytotoxicity, CCK-8; assay type: cell-based, mouse; settings: 4T1, CCK-8, 24 h, 1-200 μM; TPM1 finding at 100 μM or 200 μM
Method in brief: as §2

LLC cells = assay: Cytotoxicity, CCK-8; assay type: cell-based, mouse; settings: CCK-8, 24 h, 1-200 μM, TPM1 finding at 100 μM or 200 μM
Method in brief: as §2

[11] = system: 4T1 cells co-cultured with activated CD8+ T cells; assay: Killing effect of activated CD8+ T cells on treated 4T1 cells; assay type: cell-based, mouse; settings: co-culture of 4T1 and activated CD8+ T cells
Method in brief: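 Splenic mouse CD8⁺ T cells were expanded with IL-2 and activated with anti-CD3/CD28 beads. 4T1 cells were pretreated 4 h with test compound or anti-PD-L1 antibody (68 nM), washed, then co-cultured with T cells (1:10) for 24 h. T cells alone on 4T1 served as control. Read-outs: CCK-8 viability (6 × 10³ cells/well) or calcein-AM staining, 20 min (2 × 10⁴ cells/well).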

mice bearing 4T1 tumour = assay: Bio-distribution, ex vivo fluorescence imaging; assay type: in vivo, mouse; settings: single i.v. 13 mg/kg, 4T1 tumour mice, post-injection
Method in brief: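 Female Balb/c mice (6–8 weeks) carrying subcutaneous 4T1 tumours (1 × 10⁶ cells, right flank) got a single tail-vein dose of 13 mg/kg nanoparticle. n = 3 per group per time point. Tumour, heart, liver, spleen, lung, kidney, intestine and muscle were harvested at 2, 4, 6, 8, 10, 24, 48, 72 and 168 h post-injection and imaged ex vivo by fluorescence.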

[12] = system: mice bearing 4T1 breast cancer; assay: In vivo inflammatory effect, serum TNF, IL-6, IL-1β ELISA; design: species or system mouse; settings: 21 days after a single dose, 4T1 tumour mice, n = 5
Method in brief: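 Serum was taken from 4T1 tumour-bearing mice (n = 5 per group) 21 days after a single dose. Arms: PBS 200 μL i.v., nanoparticles 13 mg/kg via tail vein, anti-PD-L1 antibody 5 mg/kg. TNF, IL-6 and IL-1β were measured by ELISA.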

PD-L1 in SKBR-3 cells = assay: Upregulation of PD-L1 induced by IFN-γ; assay type: cell-based, human; settings: SKBR-3, 100 ng/mL, 24 h
Method in brief: (§3)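 Recombinant human IFN-γ (100 ng/mL) added to complete medium of SKBR-3 cells for 24 h. Western blot: cells PBS-washed three times, lysed on ice in RIPA buffer with 1% protease inhibitor, spun 13523 × g, 3 min, 4 °C; band density quantified. Flow cytometry: PBS-washed cells stained with BV421-labelled human anti-PD-L1 (1:200), 15 min, 4 °C, washed thrice.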

PD-L1 in 4T1 cells = assay: Upregulation of PD-L1 induced by IFN-γ; assay type: cell-based, mouse; settings: 4T1, 100 ng/mL, 24 h
Method in brief: as §3, with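 “4T1 cells received mouse” for “Recombinant human”, “in” for “added to”, “medium” for “medium of SKBR-3 cells”, “mouse” for “human”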

## Ac-K(Ce6)-GGAAK-SGQYASYHCWCWRDPGRSGGSK [TPM2]
Particle size by DLS
  diameter of nanoparticles (DLS): ~ 19 nm
Zeta potential by DLS
  zeta potential of initial nanoparticles: +19.6 mV
[1]
  critical aggregation concentration (CAC): 9.8 µM
[2]
  morphology of nanoparticles (TEM): spherical structure
[3]
  morphology after incubation with PD-L1 proteins (TEM): no noticeable change in morphology
[4]
  CD signals after incubation with PD-L1 protein: No such change
SKBR-3 cells [5]
  location of Ce6 red fluorescence signals (CLSM): inside cells rather than on the cell membranes
4T1 cells [6]
  location of Ce6 red fluorescence signals (CLSM): inside cells rather than on the cell membranes
4T1 cells [7]
  fate of internalized nanoparticles: predominately degraded in lysosomes
PD-L1 on SKBR-3 cells
  change in PD-L1 expression levels before and after incubation: no significant changes
PD-L1 on 4T1 cells
  change in PD-L1 expression levels before and after incubation: no significant changes
[8]
  co-localization with PD-L1 on cell membrane: No apparent co-localization
HFF cells
  cytotoxicity: no apparent cytotoxicity
SKBR-3 cells [9]
  cytotoxicity: No cytotoxicity
4T1 cells [10]
  cytotoxicity: No cytotoxicity
LLC cells
  cytotoxicity: No cytotoxicity
[11]
  effect on T cell activity: no effect
Mice bearing 4T1 tumour; ex vivo imaging
  time of peak fluorescence intensity in the tumour: 24 h
Mice bearing 4T1 tumour
  fluorescent signals in the tumour remained until: 48 h
[12]
  serum TNF, IL-6 and IL-1β versus PBS and other groups: no significant difference

B1: IFN-γ: human or mouse IFN-γ (PeproTech), 100 ng/mL, used to upregulate PD-L1 expression (protein, UniProt P01579 24-161, looked up)
Interferon gamma: QDPYVKEAENLKKYFNAGHSDVADNGTLFLGILKNWKEESDRKIMQSQIVSFYFKLFKNFKDDQSIQKSVETIKEDMNVKFFNSNKKKRDDFEKLTNYSVTDLNVQRKAIHELIQVMAELSPAAKTGKRKRSQMLFRG
PD-L1 in SKBR-3 cells
  PD-L1 expression after IFN-γ treatment: increased PD-L1 expression
PD-L1 in 4T1 cells
  PD-L1 expression after IFN-γ treatment: increased PD-L1 expression
